Results as given in ChEMBL document CHEMBL1144893, “Discovery of a potent and selective protein kinase CK2 inhibitor by high-throughput docking” (J Med Chem, 2003).

Columns and labels:
[1] = biological target: T1, Casein kinase II (Homo sapiens) (UniProt P67870+P68400+P19784); assay: Inhibition of Casein kinase 2 at 10 uM; type: protein-complex assay
[2] = biological target: Vascular endothelial growth factor receptor 1 (Homo sapiens) (UniProt P17948); assay: Inhibition of Protein kinase Flt-1 at 10 uM
Procedure, shortened: (§1)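 Filter-binding assay with recombinant GST-fused kinase domains expressed in baculovirus and purified over glutathione sepharose. [33P]-ATP was the phosphate donor and polyGluTyr (4:1) the acceptor. ATP was near Km: KDR, Flt-1, FGFR-1, Tek 8.0 μM; PDGFR-β, c-Kit, c-Met 1.0 μM; c-abl 5 μM; Her-1, Her-2 2.0 μM; c-Src 20 μM; IGF-1R 30 μM.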

[3] = biological target: Cyclin-dependent kinase 1 (Homo sapiens) (UniProt P06493); assay: Inhibition of Cyclin dependent kinase 1 at 10 uM
Procedure, shortened: (§2)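 Run under conditions optimized for each kinase, with ATP near the enzyme's Km: CDK1 7.5 μM, PKA 50 μM.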

[4] = biological target: Mast/stem cell growth factor receptor Kit (Homo sapiens) (UniProt P10721); assay: Inhibition of Protein kinase Kit at 10 uM; procedure, shortened: as §1
[5] = biological target: RAF proto-oncogene serine/threonine-protein kinase (Homo sapiens) (UniProt P04049); details: 10 uM
[6] = biological target: Insulin receptor (Homo sapiens) (UniProt P06213); assay: Inhibition of Insulin receptor at 10 uM
[7] = biological target: Receptor-type tyrosine-protein kinase FLT3 (Homo sapiens) (UniProt P36888); assay: Inhibition of Protein kinase Flt-3 at 10 uM
[8] = biological target: 3-phosphoinositide-dependent protein kinase 1 (Homo sapiens) (UniProt O15530); assay: Inhibition of Phosphatidylinositol-trisphosphate-dependent kinase 1 at 10 uM
[9] = biological target: Receptor tyrosine-protein kinase erbB-2 (Homo sapiens) (UniProt P04626); assay: Inhibition of protein kinase HER-2 at 10 uM; procedure, shortened: as §1
[10] = biological target: Vascular endothelial growth factor receptor 3 (Homo sapiens) (UniProt P35916); details: 10 uM
[11] = biological target: cAMP-dependent protein kinase (PKA) (Homo sapiens) (UniProt P22694+P17612+P22612); assay: Inhibition of Protein kinase A at 10 uM; type: protein assay; procedure, shortened: as §2
[12] = biological target: Vascular endothelial growth factor receptor 2 (Homo sapiens) (UniProt P35968); assay: Inhibition of Kinase insert domain receptor (VEGFR2) at 10 uM; procedure, shortened: as §1
[13] = biological target: Fibroblast growth factor receptor 1 (Homo sapiens) (UniProt P11362); assay: Inhibition of Protein kinase fibroblast growth factor receptor 1 at 10 uM; procedure, shortened: as §1
[14] = biological target: T1, Casein kinase II (Homo sapiens)
[15] = biological target: Platelet-derived growth factor receptor beta (Homo sapiens) (UniProt P09619); assay: Inhibition of Platelet derived growth factor receptor beta at 10 uM; procedure, shortened: as §1
[16] = biological target: Angiopoietin-1 receptor (Homo sapiens) (UniProt Q02763); assay: Inhibition of Protein kinase TEK at 10 uM; procedure, shortened: as §1
[17] = biological target: Insulin-like growth factor 1 receptor (Homo sapiens) (UniProt P08069); assay: Inhibition of Type 1 insulin like growth factor receptor at 10 uM; procedure, shortened: as §1
[18] = biological target: Serine/threonine-protein kinase AKT (Homo sapiens) (UniProt P31751+Q9Y243+P31749); assay: Inhibition of Protein kinase B at 10 uM; type: protein assay
[19] = biological target: Epidermal growth factor receptor (Homo sapiens) (UniProt P00533); assay: Inhibition of protein kinase HER-1 at 10 uM; procedure, shortened: as §1
[20] = biological target: Hepatocyte growth factor receptor (Homo sapiens) (UniProt P08581); assay: Inhibition of Protein kinase Met at 10 uM; procedure, shortened: as §1
[21] = biological target: Tyrosine-protein kinase ABL1 (Homo sapiens) (UniProt P00519); assay: Inhibition of c-Abl tyrosine kinase at 10 uM; procedure, shortened: as §1
[22] = biological target: Proto-oncogene tyrosine-protein kinase Src (Homo sapiens) (UniProt P12931); assay: Inhibition of Protein kinase Src at 10 uM; procedure, shortened: as §1

Chain of Fibroblast growth factor receptor 1 (Homo sapiens) (P11362 22-822 limits assumed): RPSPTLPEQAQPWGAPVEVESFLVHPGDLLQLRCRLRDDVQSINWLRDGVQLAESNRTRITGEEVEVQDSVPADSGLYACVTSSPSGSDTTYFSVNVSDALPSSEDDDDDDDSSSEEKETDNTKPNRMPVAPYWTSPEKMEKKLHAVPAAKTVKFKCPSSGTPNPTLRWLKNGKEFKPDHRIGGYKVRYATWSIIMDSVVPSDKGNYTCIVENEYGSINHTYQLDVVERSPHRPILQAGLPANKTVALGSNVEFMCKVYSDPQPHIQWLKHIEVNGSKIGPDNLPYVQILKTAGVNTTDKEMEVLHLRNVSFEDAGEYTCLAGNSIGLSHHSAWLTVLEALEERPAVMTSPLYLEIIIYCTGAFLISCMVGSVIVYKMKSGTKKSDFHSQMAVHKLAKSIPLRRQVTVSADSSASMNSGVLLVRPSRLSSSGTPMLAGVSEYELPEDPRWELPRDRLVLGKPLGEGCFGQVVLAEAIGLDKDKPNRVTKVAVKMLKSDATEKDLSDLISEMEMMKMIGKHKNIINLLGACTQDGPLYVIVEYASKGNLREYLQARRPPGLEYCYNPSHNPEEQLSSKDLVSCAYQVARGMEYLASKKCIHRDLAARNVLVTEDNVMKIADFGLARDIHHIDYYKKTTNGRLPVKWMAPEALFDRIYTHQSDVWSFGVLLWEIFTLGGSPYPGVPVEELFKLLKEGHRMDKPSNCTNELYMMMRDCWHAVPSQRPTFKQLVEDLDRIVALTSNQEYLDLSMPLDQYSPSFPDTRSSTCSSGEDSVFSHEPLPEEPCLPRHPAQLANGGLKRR
Chain of Receptor tyrosine-protein kinase erbB-2 (Homo sapiens) (P04626 whole entry): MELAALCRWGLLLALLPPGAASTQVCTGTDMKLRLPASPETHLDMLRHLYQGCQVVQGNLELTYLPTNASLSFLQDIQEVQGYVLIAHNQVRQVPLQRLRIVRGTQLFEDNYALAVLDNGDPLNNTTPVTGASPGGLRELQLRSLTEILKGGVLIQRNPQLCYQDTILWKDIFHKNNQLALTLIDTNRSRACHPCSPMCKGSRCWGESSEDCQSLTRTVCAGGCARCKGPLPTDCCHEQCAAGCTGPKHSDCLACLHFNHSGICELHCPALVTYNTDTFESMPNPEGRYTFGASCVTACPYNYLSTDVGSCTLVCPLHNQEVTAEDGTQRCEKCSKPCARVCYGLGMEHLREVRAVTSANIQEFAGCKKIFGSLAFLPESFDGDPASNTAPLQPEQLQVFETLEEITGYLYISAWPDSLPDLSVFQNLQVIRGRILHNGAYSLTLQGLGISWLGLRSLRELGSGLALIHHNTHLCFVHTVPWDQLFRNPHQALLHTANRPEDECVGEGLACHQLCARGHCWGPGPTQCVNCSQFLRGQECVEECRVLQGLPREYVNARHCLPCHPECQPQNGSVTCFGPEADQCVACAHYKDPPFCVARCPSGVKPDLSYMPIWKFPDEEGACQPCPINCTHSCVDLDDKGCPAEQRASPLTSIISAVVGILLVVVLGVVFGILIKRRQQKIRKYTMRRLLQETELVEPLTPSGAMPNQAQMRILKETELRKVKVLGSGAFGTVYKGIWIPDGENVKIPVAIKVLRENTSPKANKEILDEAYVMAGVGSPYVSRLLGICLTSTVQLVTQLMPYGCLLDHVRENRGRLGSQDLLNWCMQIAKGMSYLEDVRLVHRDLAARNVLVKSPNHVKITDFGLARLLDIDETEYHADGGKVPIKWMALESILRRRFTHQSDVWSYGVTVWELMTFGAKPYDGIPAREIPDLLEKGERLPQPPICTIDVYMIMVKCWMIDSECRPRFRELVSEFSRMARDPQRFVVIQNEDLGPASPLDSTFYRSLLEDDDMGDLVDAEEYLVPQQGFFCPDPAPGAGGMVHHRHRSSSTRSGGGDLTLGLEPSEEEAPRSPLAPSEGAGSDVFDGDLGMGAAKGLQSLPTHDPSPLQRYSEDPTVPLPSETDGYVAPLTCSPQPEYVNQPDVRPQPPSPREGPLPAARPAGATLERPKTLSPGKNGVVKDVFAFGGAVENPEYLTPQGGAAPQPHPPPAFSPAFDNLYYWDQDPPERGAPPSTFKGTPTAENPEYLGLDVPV
Chain of Insulin-like growth factor 1 receptor (Homo sapiens) (P08069 31-736 limits assumed): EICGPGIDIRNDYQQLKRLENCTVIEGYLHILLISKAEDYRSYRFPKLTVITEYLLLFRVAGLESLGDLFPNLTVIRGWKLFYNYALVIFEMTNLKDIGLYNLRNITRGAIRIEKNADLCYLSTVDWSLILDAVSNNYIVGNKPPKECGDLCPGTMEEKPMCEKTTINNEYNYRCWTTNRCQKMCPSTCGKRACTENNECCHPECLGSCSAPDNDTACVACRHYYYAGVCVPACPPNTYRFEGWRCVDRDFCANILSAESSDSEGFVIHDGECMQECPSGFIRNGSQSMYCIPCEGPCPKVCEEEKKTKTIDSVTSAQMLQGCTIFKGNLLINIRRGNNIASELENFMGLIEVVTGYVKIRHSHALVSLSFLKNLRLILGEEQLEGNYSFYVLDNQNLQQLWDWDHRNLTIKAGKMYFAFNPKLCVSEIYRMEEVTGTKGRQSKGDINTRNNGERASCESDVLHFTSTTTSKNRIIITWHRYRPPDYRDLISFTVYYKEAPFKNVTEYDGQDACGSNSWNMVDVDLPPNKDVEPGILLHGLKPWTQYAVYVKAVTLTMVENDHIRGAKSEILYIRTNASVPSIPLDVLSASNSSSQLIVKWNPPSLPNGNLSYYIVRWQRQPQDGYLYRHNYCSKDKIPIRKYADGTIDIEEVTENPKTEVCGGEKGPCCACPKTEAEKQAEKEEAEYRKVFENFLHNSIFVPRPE
Chain of Insulin-like growth factor 1 receptor (Homo sapiens) (P08069 741-1367 limits assumed): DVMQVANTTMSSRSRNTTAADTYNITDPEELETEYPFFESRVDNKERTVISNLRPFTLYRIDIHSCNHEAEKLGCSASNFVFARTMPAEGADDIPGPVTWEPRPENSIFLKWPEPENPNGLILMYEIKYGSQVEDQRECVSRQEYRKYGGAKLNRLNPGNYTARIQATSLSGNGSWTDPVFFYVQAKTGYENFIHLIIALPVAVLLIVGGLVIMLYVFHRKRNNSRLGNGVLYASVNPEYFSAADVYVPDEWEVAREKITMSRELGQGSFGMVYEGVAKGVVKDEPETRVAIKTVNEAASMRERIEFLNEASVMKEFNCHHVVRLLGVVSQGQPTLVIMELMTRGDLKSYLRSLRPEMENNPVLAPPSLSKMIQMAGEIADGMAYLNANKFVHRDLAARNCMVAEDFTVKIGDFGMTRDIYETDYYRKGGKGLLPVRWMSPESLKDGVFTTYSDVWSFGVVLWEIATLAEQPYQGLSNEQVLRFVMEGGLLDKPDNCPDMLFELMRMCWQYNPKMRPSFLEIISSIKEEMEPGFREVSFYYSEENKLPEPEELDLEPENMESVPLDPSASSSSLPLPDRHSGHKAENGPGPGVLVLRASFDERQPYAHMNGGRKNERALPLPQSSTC
Chain of Vascular endothelial growth factor receptor 3 (Homo sapiens) (P35916 whole entry): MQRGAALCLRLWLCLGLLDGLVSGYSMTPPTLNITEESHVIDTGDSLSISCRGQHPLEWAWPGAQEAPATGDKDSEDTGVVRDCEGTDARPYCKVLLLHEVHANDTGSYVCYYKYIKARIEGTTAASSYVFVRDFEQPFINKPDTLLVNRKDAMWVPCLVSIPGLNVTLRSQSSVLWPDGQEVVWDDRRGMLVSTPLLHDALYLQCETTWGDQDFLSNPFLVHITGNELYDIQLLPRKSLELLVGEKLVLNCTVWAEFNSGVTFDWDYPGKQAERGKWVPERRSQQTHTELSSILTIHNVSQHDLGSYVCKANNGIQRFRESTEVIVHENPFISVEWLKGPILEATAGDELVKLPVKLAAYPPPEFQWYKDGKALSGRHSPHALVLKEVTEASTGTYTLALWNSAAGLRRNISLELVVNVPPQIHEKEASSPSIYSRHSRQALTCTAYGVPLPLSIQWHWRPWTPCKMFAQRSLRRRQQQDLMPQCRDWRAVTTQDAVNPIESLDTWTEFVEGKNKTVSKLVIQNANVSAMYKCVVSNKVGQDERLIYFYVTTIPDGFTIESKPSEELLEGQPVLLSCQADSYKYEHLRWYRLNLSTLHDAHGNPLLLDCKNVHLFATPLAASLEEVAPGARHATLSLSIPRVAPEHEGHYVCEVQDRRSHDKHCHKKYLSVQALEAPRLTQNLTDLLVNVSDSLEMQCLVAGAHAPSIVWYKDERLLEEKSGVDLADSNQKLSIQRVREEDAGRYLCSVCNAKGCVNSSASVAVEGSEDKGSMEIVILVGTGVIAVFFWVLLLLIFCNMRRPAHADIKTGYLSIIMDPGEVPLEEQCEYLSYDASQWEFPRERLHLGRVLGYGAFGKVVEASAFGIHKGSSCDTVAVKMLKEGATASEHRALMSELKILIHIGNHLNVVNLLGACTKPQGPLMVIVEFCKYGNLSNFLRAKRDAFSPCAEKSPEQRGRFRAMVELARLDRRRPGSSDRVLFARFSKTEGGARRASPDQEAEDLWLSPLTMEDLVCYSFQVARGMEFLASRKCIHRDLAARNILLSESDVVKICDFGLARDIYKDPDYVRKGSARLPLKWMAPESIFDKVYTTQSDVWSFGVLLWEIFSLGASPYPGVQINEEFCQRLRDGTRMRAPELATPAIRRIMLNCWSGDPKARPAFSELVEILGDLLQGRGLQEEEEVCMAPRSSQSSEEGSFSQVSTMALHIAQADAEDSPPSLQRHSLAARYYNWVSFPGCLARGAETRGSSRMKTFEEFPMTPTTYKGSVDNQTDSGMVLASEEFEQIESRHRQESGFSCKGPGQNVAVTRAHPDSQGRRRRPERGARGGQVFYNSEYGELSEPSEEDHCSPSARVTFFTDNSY
Chain of Cyclin-dependent kinase 1 (Homo sapiens) (P06493 whole entry, looked up): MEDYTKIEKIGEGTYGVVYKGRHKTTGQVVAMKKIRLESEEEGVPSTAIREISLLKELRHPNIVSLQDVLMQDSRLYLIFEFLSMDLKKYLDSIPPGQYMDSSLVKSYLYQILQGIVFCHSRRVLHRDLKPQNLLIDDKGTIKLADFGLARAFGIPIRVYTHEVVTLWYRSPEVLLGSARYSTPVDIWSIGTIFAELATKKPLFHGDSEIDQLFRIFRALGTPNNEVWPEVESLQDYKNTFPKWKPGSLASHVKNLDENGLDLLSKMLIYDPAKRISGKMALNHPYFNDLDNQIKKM

Question: How did the inhibition [1] turn out when `Cc1c2ccccc2n2c1nc(O)c1ccccc12` was run?
Answer: 12%

Question: For `O=C(O)Cc1c2ccccc2n2c1[nH]c(=O)c1ccccc12`, which inhibition [1] is on record?
Answer: 97%

Question: And the inhibition [2]?
Answer: 21%

Question: And the inhibition [3]?
Answer: 51%

Question: What about the inhibition [4] of the same compound?
Answer: 31%

Question: And the inhibition [5]?
Answer: 30%

Question: And the inhibition [6]?
Answer: 23%

Question: What about the inhibition [7] of the same compound?
Answer: 41%

Question: What about the inhibition [8] of the same compound?
Answer: 9%

Question: And the inhibition [9]?
Answer: 29%

Question: What about the inhibition [10] of the same compound?
Answer: 30%

Question: And the inhibition [11]?
Answer: 51%

Question: And the inhibition [12]?
Answer: 54%

Question: And the inhibition [13]?
Answer: 32%

Question: What about the IC50 [14] of the same compound?
Answer: 80 nM

Question: And the inhibition [15]?
Answer: 11%

Question: What about the inhibition [16] of the same compound?
Answer: 36%

Question: And the inhibition [17]?
Answer: 44%

Question: And the inhibition [18]?
Answer: 30%

Question: And the inhibition [19]?
Answer: 12%

Question: And the inhibition [20]?
Answer: 40%

Question: What about the inhibition [21] of the same compound?
Answer: 25%

Question: And the inhibition [22]?
Answer: 0%

Question: For `OCCc1c2ccccc2n2c1nc(O)c1ccccc12`, which inhibition [1] is on record?
Answer: 48%
